# Measurements from ChEMBL document CHEMBL1208679, “Synthesis and evaluation of a new series of Neuropeptide S receptor antagonists” (Bioorg Med Chem Lett, 2010).
# Active and inactive are the calls of the source. The calls are words filed in the database; no cut-off is given here.
# Columns and labels:
# [1] = biological target: T1, Neuropeptide S receptor (Homo sapiens, UniProt Q6W5P4); assay: Antagonist activity at human recombinant NPS receptor expressed in CHOK1 cells assessed as inhibition of NPS-induced calcium mobilization by FLIPR assay; type: functional, cell-based, CHO-K1
# T1 sequence (Q6W5P4 whole entry): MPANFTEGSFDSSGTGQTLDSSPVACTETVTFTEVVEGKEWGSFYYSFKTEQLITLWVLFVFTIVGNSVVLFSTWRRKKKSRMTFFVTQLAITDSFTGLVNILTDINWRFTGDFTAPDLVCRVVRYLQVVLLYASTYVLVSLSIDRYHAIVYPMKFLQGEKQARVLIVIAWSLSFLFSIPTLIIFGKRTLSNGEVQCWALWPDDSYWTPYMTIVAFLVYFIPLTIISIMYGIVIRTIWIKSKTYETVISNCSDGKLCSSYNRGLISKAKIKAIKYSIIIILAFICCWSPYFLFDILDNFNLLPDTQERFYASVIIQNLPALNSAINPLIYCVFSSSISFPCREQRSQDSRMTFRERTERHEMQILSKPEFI
# In short: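 Dual-sequence FLIPR Ca2+ mobilization in CHOK1 cells expressing recombinant NPSR, plated 24 h before the run. Fluo4AM dye loaded 1 h at 37 °C, 5% CO2. Cells incubated with titrated compound for 4 min, then an EC80 of human NPS added and read for another 4 min. Inhibition calculated against NPS-stimulated control wells. IC50 from 4-parameter logistic fits, averaged over at least two experiments.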
# [2] = biological target: T2, MDR1 (ABCB1, P-glycoprotein) (Homo sapiens, UniProt P08183); assay: Permeability of the compound assessed as MDR1-mediated directional transport ratio by cell based assay; conditions: not told
# T2 sequence (P08183 whole entry): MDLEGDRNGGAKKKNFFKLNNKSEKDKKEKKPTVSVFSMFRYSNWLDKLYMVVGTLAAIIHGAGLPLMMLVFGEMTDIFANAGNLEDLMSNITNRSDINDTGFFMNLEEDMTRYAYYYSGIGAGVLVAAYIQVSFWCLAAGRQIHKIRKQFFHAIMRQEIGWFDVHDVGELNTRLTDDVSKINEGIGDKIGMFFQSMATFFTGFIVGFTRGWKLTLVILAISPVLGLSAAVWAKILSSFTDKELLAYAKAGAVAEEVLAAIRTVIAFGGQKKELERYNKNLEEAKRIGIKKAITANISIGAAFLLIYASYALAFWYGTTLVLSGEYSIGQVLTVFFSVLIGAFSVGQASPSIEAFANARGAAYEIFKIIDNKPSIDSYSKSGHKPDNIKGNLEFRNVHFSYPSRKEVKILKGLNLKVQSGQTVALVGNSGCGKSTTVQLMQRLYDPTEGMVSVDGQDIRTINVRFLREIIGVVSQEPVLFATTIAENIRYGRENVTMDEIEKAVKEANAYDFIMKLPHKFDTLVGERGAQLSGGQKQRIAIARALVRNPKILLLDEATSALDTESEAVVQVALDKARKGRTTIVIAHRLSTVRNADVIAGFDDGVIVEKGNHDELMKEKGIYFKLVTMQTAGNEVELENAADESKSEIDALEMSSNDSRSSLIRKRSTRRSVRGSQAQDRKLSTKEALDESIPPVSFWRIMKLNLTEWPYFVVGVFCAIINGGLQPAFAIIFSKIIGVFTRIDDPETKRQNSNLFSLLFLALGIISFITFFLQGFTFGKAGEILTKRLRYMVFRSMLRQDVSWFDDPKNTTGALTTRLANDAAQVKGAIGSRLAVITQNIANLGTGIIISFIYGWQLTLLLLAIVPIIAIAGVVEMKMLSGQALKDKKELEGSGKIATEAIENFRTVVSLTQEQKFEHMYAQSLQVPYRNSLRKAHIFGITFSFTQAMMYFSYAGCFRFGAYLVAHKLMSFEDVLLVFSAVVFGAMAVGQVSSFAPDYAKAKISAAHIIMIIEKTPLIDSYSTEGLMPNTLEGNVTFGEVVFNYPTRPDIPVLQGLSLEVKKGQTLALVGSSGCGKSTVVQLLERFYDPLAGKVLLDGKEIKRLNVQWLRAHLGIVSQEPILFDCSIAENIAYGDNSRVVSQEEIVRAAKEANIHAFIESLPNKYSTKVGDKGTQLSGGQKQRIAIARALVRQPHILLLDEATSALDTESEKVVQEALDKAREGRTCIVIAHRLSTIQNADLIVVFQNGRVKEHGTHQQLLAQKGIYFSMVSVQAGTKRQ
# In short: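 MDR1 directional transport ratio, calculated as (B to A)/(A to B). Average of three experiments.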
# [3] = biological target: T2, MDR1 (ABCB1, P-glycoprotein); assay: (§1) Permeability of the compound assessed as MDR1-passive permeability by cell based assay; conditions: not told; read-out: permeability
# In short: (§2)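 Passive permeability expressed as Papp in 10^-6 cm/s.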
# [4] = Protein binding in human plasma; conditions: read-out: PPB (converted)
# [5] = Drug level in rat cerebrospinal fluid at 30 mg/kg, ip after 2 hrs; type: ADME, organism-based; parameters: dose 30 mg/kg, route intraperitoneal; conditions: read-out: Drug uptake
# In short: (§3)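 Rats dosed 30 mg/kg ip. Plasma, brain and CSF levels measured at 0.5 h and 2.0 h and reported in nM.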
# [6] = Drug level in rat brain at 30 mg/kg, ip after 2 hrs; type: ADME, organism-based; parameters: dose 30 mg/kg, route intraperitoneal; conditions: read-out: Drug uptake; in short: as §3
# [7] = biological target: T3, Neuropeptide S receptor (Rattus norvegicus, UniProt P0C0L6); assay: Displacement of [125I]NPS from NPS receptor in rat brain superior coliculus after 30 mins; type: tissue-based
# T3 sequence (P0C0L6 whole entry): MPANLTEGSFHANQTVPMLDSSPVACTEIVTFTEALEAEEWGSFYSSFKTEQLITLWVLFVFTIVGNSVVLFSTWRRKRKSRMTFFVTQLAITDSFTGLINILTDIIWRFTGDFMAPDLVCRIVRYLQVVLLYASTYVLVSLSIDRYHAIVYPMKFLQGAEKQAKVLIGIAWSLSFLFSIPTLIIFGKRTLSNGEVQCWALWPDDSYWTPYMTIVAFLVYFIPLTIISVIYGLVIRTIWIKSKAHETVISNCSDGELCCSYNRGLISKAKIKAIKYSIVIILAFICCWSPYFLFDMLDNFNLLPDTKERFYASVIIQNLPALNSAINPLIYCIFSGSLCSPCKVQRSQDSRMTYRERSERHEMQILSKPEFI
# In short: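 Rat brain sections from vehicle-treated animals (25% HPB cyclodextrin/75% sterile water, ip), preincubated in vitro with titrated compound. Nonspecific binding from co-incubation with 2 µM unlabeled hNPS. 2–3 sections per concentration. Mean ± SEM.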
# [8] = tested on: Plasma; assay: Protein binding in human plasma; type: ADME, cell-free
# [9] = Drug level in rat cerebrospinal fluid at 30 mg/kg, ip after 0.5 hrs; type: ADME, organism-based; parameters: dose 30 mg/kg, route intraperitoneal; conditions: read-out: Drug uptake; in short: as §3
# [10] = biological target: ATP-dependent translocase ABCB1 (Homo sapiens, UniProt P08183); assay: as §1; in short: as §2
# ATP-dependent translocase ABCB1, sequence (P08183 whole entry): as the sequence (P08183 whole entry) above
# [11] = biological target: T3, Neuropeptide S receptor; assay: Displacement of [3H]quinolinone from rat NPS receptor
# [12] = Drug level in rat plasma at 30 mg/kg, ip after 2 hrs; type: ADME, organism-based; parameters: dose 30 mg/kg, route intraperitoneal; conditions: read-out: Drug uptake; in short: as §3
# [13] = tested on: Rattus norvegicus; assay: Ex vivo receptor occupancy in ip dosed rat brain dorsal endopiriform nucleus assessed inhibition of [125I]NPS binding after 30 mins; type: functional, organism-based
# In short: (§4)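 Compound given 30 mg/kg ip in 25% HPB cyclodextrin. Brain taken 30 min after dosing (n = 4 rats, 2–3 sections/rat). Tissue sections incubated with 0.5 nM 125I-hNPS for 30 min, with 2 µM unlabeled hNPS defining nonspecific binding. Mean percent occupancy in AON, DEN or SC relative to vehicle was plotted against plasma compound concentration, with IC50 from nonlinear regression.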
# [14] = tested on: Rattus norvegicus; assay: Ex vivo receptor occupancy in ip dosed rat brain anterior olfactory nucleus assessed inhibition of [125I]NPS binding after 30 mins; type: functional, organism-based; in short: as §4
# [15] = Drug level in rat plasma at 30 mg/kg, ip after 0.5 hrs; type: ADME, organism-based; parameters: dose 30 mg/kg, route intraperitoneal; conditions: read-out: Drug uptake; in short: as §3
# [16] = Drug level in rat brain at 30 mg/kg, ip after 0.5 hrs; type: ADME, organism-based; parameters: dose 30 mg/kg, route intraperitoneal; conditions: read-out: Drug uptake; in short: as §3
# [17] = tested on: Rattus norvegicus; assay: Ex vivo receptor occupancy in ip dosed rat brain superior coliculus assessed inhibition of [125I]NPS binding after 30 mins; type: functional, organism-based; in short: as §4
# [18] = tested on: Rattus norvegicus; assay: Ex vivo receptor occupancy of NPS receptor in rat brain superior coliculus at 30 mg/kg, ip after 30 mins; type: functional, organism-based; parameters: dose 30 mg/kg; in short: as §4
# [19] = tested on: Rattus norvegicus; assay: Ex vivo receptor occupancy of NPS receptor in rat brain dorsal endopiriform nucleus at 30 mg/kg, ip after 30 mins; type: functional, organism-based; parameters: dose 30 mg/kg; in short: as §4
# [20] = tested on: Rattus norvegicus; assay: Ex vivo receptor occupancy of NPS receptor in rat brain anterior olfactory nucleus at 30 mg/kg, ip after 30 mins; type: functional, organism-based; parameters: dose 30 mg/kg; in short: as §4
IC50 [1],efflux ratio [2],Papp [3],Structure (SMILES),also measured
1580 nM,,,CC(CCN1CCCC1)N(Cc1cc2ccccc2n(C)c1=O)C(=O)C1CCCCC1 (configuration not stated),
326 nM,,,Cn1c(=O)c(CN(C(=O)C2CCCCC2)C(C)(C)CCN2CCCC2)cc2ccccc21,
31 nM,36,25 ×10⁻⁶ cm/s,Cn1c(=O)c(CN(C(=O)C2CCCCC2)C(C)(C)CCN2CCCCC2)cc2ccccc21,
144 nM,2,23 ×10⁻⁶ cm/s,Cn1c(=O)c(CN(C(=O)C2CCCCC2)C(C)(C)CCN2CCOCC2)cc2ccccc21,
7 nM,43,28 ×10⁻⁶ cm/s,CCC(C)(CCN1CCCCC1)N(Cc1cc2ccccc2n(C)c1=O)C(=O)C1CCCCC1 (racemic),fraction unbound [4]: 0.11
14 nM,2.6,33 ×10⁻⁶ cm/s,CCC(C)(CCN1CCC(F)CC1)N(Cc1cc2ccccc2n(C)c1=O)C(=O)C1CCCCC1 (racemic),

# The next lines start with the compound.
Structure (SMILES),IC50 [1],efflux ratio [2],Papp [3],also measured
CN1CCN(C2(CN(Cc3cc4ccccc4n(C)c3=O)C(=O)C3CCCCC3)CCCCC2)CC1,18 nM,10.6,,
CC(CCN1CCOCC1)N(Cc1cc2ccccc2n(C)c1=O)C(=O)C1CCCCC1 (configuration not stated),725 nM,,,
CCC(CC)(CCN1CCOCC1)N(Cc1cc2ccccc2n(C)c1=O)C(=O)C1CCCCC1,103 nM,,,
Cn1c(=O)c(CN(C(=O)C2CCCCC2)C2(CCN3CCOCC3)CCCCC2)cc2ccccc21,398 nM,,,
CCC(C)(CCN1CCC(F)(F)CC1)N(Cc1cc2ccccc2n(C)c1=O)C(=O)C1CCCCC1 (racemic),22 nM,1.1,25 ×10⁻⁶ cm/s,fraction unbound [4]: 0.03
CCC(C)(CCN1CCOCC1)N(Cc1cc2ccccc2n(C)c1=O)C(=O)C1CCCCC1 (racemic),23 nM,,18 ×10⁻⁶ cm/s,
"CCC(C)(CCN1CCOCC1)N(Cc1cc2ccccc2n(C)c1=O)C(=O)C1CCCCC1 (single isomer, unassigned; enantiomer 1) [listing 1 of 2 here]",10 nM,,,concentration at 2 h [5]: 45 nM; concentration at 2 h [6]: 665 nM; IC50 [7]: 1.44 nM; PPB [8]: 82%; concentration at 0.5 h [9]: 101 nM; permeability [10]: 36 ×10⁻⁶ cm/s; EC50 [11]: 1.3 nM; concentration at 2 h [12]: 2300 nM; IC50 ([13]; 0.5 h): 380 nM; IC50 ([14]; 0.5 h): 570 nM; concentration at 0.5 h [15]: 4340 nM; concentration at 0.5 h [16]: 1690 nM; IC50 ([17]; 0.5 h): 130 nM
"CCC(C)(CCN1CCOCC1)N(Cc1cc2ccccc2n(C)c1=O)C(=O)C1CCCCC1 (single isomer, unassigned; enantiomer 1) [listing 2 of 2 here]",,,,Activity [18]: Active; Activity [19]: Active; Activity [20]: Active; Activity [13]: Dose-dependent effect; Activity [14]: Dose-dependent effect; Activity [17]: Dose-dependent effect
"CCC(C)(CCN1CCOCC1)N(Cc1cc2ccccc2n(C)c1=O)C(=O)C1CCCCC1 (single isomer, unassigned; enantiomer 2)",785 nM,,,
